iPSC survival up: increases survival of single human iPS cells. hiPSC single-cell survival, ATPlite luminescence; 100% = ROCK inhibitor wells, 0% = DMSO. survival enhancement, % at 20 µM. actives 0.044% (n = 360,000). AID 602274; in the data active = survival enhancement above about 18%;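 note: cells exposed to compounds for 16 hours before the ATP read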
T cruzi inh: blocks replication of Trypanosoma cruzi | T. cruzi beta-gal in NIH3T3, luminescence, 90 h | inhibition, % (concentration not given with the values) | actives 1.4% (n = 300,000);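 active = mean inhibition across valid replicates above about 55%, limit read from the data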;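 note: signal also drops with host cell toxicity which is not excluded here; higher percent means less beta-gal luminescence so fewer parasites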
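System: mouse NIH/3T3 fibroblasts infected with β-gal-expressing T. cruzi Tulahuen C4 / Input: NIH/3T3 cells, 5,000 per well / Buffer or medium: Low-serum DMEM with 2% FBS / Probe or stimulus: 5000 reporter trypomastigotes per well / Schedule: ≥90 h infection period, 3 h prior cell attachment / Measured by: GalScreen luminescence, 60 min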
H9c2 TAG inh: reduces triacylglycerol accumulation in H9c2 cells | Nile Red lipid (TAG) fluorescence; cells loaded with 200 µM oleic acid | inhibition, % at 12.5 µM | actives 0.66% (n = 230,000);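 active = pattern-corrected inhibition of lipid staining of at least 50% with the nuclear-stain viability signal not falling by more than 50%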
PG9 binder: small molecules binding HIV-1 gp120 antibody PG9; actives 0.43% (n = 360,000); TR-FRET gp120-PG9 antibody binding; AID 624416; inhibition, % at 6.7 µM; in the data active = inhibition above about 8.5%
NR1D1 modulator: modulates human Rev-erb alpha binding to DNA; P20393; Rev-erbα–FITC-DNA binding, fluorescence polarization, 90 min; activity, % at 10 µM; actives 0.79% (n = 370,000); AID 1259318;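 active = activity above about 14%, limit read from the data; passing the limit was not always enough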
Target sequence (P20393 whole entry, looked up): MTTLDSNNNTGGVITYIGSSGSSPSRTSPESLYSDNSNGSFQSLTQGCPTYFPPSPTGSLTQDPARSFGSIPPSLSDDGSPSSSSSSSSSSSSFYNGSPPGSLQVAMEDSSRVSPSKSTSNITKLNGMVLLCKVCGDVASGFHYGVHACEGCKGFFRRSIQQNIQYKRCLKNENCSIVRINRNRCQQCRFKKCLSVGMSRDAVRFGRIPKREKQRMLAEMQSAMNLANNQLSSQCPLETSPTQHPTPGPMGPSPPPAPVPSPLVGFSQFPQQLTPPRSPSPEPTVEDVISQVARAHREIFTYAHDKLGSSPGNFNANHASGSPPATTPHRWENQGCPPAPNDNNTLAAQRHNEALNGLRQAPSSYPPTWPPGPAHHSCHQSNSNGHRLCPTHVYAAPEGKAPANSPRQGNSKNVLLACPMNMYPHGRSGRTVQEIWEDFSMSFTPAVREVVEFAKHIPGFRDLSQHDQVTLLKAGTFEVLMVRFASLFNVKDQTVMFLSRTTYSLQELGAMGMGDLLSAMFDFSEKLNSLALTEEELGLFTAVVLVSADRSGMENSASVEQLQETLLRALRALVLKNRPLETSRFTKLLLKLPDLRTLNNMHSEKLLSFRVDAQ
MIN6 prolif-1: MIN6 beta-cell proliferation induction; actives 0.29% (n = 330,000); proliferation, % at 10 µM; AID 2380; MIN6 cells proliferation, ATPlite luminescence, 48 h; cells starved in 0.2% serum; 100% = growth in 10% serum;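 active = compounds whose signal lies at least 3.5 SD above the mean of all wells on their plate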
MIN6 prolif-2: confirmation of inducers of beta-cell replication in MIN6 cells | shares compounds with MIN6 prolif-1 | MIN6 beta-cell proliferation, ATPlite luminescence, 48 h; cells kept in 0.2% serum; scaled between 0.2% and 10% serum | proliferation increase, % at 50 µM | 920 tested, under 10 active | AID 463095;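 active = proliferation increase above 40% at any of the four tested concentrations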
Hits are given with their value; 0 = inactive; - = not tested or not shown. Hits are enriched below; roughly 2.9% of the tested compounds scored in any of these assays.

SMILES	iPSC survival up	T cruzi inh	H9c2 TAG inh	PG9 binder	NR1D1 modulator	MIN6 prolif-1	MIN6 prolif-2
Cn1c(=O)cc(OCCCC(=O)NCCC2=CCCCC2)c2ccccc21	0	0	0	0	0	0	-
COc1ccc(S(=O)(=O)N2CCN(c3ccccn3)CC2)cc1[N+](=O)[O-]	0	0	0	0	0	0	-
Cc1ccc(NC(=O)C2CCCN(c3ncccn3)C2)cc1C (centres undefined)	0	0	-	0	0	0	-
c1ccc(CN2CCC(Nc3nc(-c4cccnc4)nc4ccccc34)CC2)cc1	0	59	0	0	0	0	-
CCc1ccccc1N(C(=O)c1snc(C(N)=O)c1N)C(C(=O)NCC1CCCO1)c1ccc(N(C)C)cc1 (centres undefined)	0	0	-	0	0	8.7	0
Fc1ccc(OCc2nn[nH]n2)c(F)c1	0	0	0	0	0	7.1	0
Cc1ccc(Nc2nc(-c3cccnc3)cs2)cc1C	0	0	-	0	0	0	-
CN(CCOc1ccc(-c2ccn(S(=O)(=O)c3c(Cl)cccc3Cl)n2)cc1)c1ccccn1	19	0	0	0	0	0	-
C=CCSc1nc2c(c(=O)[nH]c(=O)n2C)n1C/C=C(/C)Cl	0	0	0	0	0	6.7	0
CCOc1cc(-c2nc(-c3cc(OC)c(OC)c(OC)c3)no2)cc(OCC)c1OCC	-	0	-	-	-	6.5	0
CCOC(=O)c1sc(NC(NC(=O)c2ccco2)(C(=O)OC)C(F)(F)F)nc1C (centres undefined)	0	0	0	0	0	7.6	0
Cc1ccc(S(=O)(=O)N(CC(O)CN2C(=O)NC(C)(C)C2=O)c2ccccc2)cc1 (centres undefined)	0	0	-	0	0	8.8	0
Cc1ccnc(N/N=C/c2ccccc2)n1	0	0	-	0	0	0	-
Nc1ncnc2c1ncn2[C@@H]1O[C@H](CO)C[C@@H]1O	-	61	-	-	-	0	-
OC(c1ccc(Cl)cc1)c1ncc(-c2cccc(C(F)(F)F)c2)[nH]1 (centres undefined)	25	-	0	0	0	-	-
CCOc1cc(/C=N/n2cnnc2)ccc1OCC(=O)Nc1ccccc1OC	0	0	0	0	0	8.0	0
COc1ccc(C(c2c(C)n(C)n(-c3ccccc3)c2=O)c2c(C)n(C)n(-c3ccccc3)c2=O)c(OC)c1OC	0	0	0	0	0	0	-
Cc1ccc(/C=C/C(=O)c2ccccc(=O)c2O)c(C)c1	0	0	-	0	0	0	-
COc1nc(N/N=C/c2ccc(C)cc2)nc(N2CCCCC2)n1	0	0	-	0	0	7.4	0
COc1ccc(OC)c(/C=N/NC(=O)CSc2cc(C)nc3c(OC)cccc23)c1	0	0	-	0	0	10.2	0
COc1cc(/C=C/c2[nH]c(=O)[nH]c(=O)c2[N+](=O)[O-])cc(OC)c1O	0	0	-	0	0	5.7	0
CCC(C)N(C(=O)CSc1ncnc2sccc12)C1CCS(=O)(=O)C1 (centres undefined)	0	-	0	0	0	14	0
COc1cc(OC)cc(-c2nc(-c3cccs3)no2)c1	0	0	0	0	0	7.7	0
O=C(Nc1ccc(N2CCOCC2)cc1)C1CCCCN1S(=O)(=O)c1ccccc1 (centres undefined)	0	0	0	0	0	0	-
N#Cc1cc2cc3c(cc2nc1SCC(=O)N1CCCC1)OCCO3	0	0	-	-	-	0	-
SMILES	iPSC survival up	T cruzi inh	H9c2 TAG inh	PG9 binder	NR1D1 modulator	MIN6 prolif-1	MIN6 prolif-2
CCN1CCN(C(=O)C2CCN(S(=O)(=O)c3ccc(SC)cc3)CC2)CC1	0	0	-	0	0	16	0
CC1CCCCN1c1ncnc(N)c1[N+](=O)[O-] (centres undefined)	0	0	0	0	0	8.8	0
CC(C)CC1NC(C(=O)O)Cc2c1[nH]c1ccccc21 (centres undefined)	0	0	0	0	0	0	-
CC(C)NC(=O)c1ccccc1NC(=O)Cc1ccc(Cl)cc1	0	0	-	0	0	0	-
COc1ccccc1C(=O)NC1CC2CCCC(C1)N2Cc1ccccc1 (centres undefined)	0	-	0	0	0	-	-
c1cncc(CNc2ncnc3ccc(-c4ccoc4)cc23)c1	0	-	0	0	0	15.7	0
Cc1cc2c(C)cc(=O)[nH]c2cc1NC(=O)CCl	0	0	0	0	0	0	-
CCN(C(=O)c1cc2c(=O)n3ccccc3nc2s1)C1CCCCC1	0	0	-	0	0	6.9	0
FC(F)(F)c1cccc(NC(=S)N2CCN(c3cccc(C(F)(F)F)c3)CC2)c1	0	0	0	0	0	0	-
Cc1cc(C)c(S(=O)(=O)Nc2cnc3ccccc3c2)c(C)c1	0	0	-	0	0	0	-
O=C(NC1CCCC1)C(c1ccncc1)N(C(=O)c1csnn1)c1ccc(F)c(Cl)c1 (centres undefined)	0	0	-	0	0	5.9	0
Cc1ccc(C(=O)NNC(=O)c2ccccc2)cc1S(=O)(=O)N1CCCCC1	0	-	0	0	0	0	-
CCc1nnc(NC(=O)OCc2ccccc2)s1	0	0	-	0	0	6.0	0
Cc1cc(C)n2c(SCC(=O)Nc3cc(S(=O)(=O)N(C)C)ccc3C)nnc2n1	0	-	0	0	0	0	-
O=C(O)CNC(=S)N(Cc1ccc(F)cc1)C1CCCCC1	0	0	0	0	0	8.2	0
CC1(C)CC2CC(C)(CN2C(=O)COC(=O)c2cccc([N+](=O)[O-])c2)C1 (centres undefined)	0	-	0	0	0	7.4	0
CCOc1ccc(OCc2ccc(C(=O)NCc3ccncc3)o2)cc1	0	0	-	0	0	4.9	0
CCn1cc(C(=O)N2CCc3ccccc32)c(=O)c2cc(S(=O)(=O)N3CC(C)CC(C)C3)ccc21 (centres undefined)	0	0	-	0	0	0	-
Nc1ccc(C=C2C=Cc3ccccc32)cc1	0	-	0	0	0	-	-
COc1ccc(CCC(C)N(C)Cc2ccccc2)cc1 (centres undefined)	0	0	0	0	0	6.6	0
COc1ccc(-c2[nH]ncc2CN2CCC(N3CCSCC3)CC2)cc1F	0	0	0	0	0	0	-
O=C(NCc1cccnc1)C1c2ccccc2C(=O)N1C1CCCCCCC1 (centres undefined)	0	0	-	0	0	0	-
Cc1ccc(CNc2ncnc(N)c2[N+](=O)[O-])cc1	0	0	0	0	0	7.8	0
CCC12C(=O)C(CC)(C(c3ccccc3)=C1c1ccccc1)[C@@H]1C(=O)N(c3ccc(C)cc3)C(=O)C12 (some centres undefined)	0	57.2	0	0	0	0	-
Clc1ccc(-c2nc3n(n2)Cc2ccccc2-3)cc1	0	0	0	0	0	0	-
CCOC(=O)C1CCCN(C2CC(=O)N(c3ccc(N4C(=O)CC(N5CCCC(C(=O)OCC)C5)C4=O)cc3)C2=O)C1 (centres undefined)	0	0	0	0	0	9.5	0
O=C(Nc1ccc(OC(F)F)cc1)c1cc[n+]([O-])cc1	0	0	-	0	0	0	-
